The source of these data is ChEMBL document CHEMBL1155784, “Aromatic 2-chloroethyl urea derivatives and bioisosteres. Part 2: Cytocidal activity and effects on the nuclear translocation of thioredoxin-1, and the cell cycle progression” (2008).

Active and inactive are the calls of the source. The calls are words filed in the database; no cut-off is given here.

Assay [1] deals with M21. Description: Growth inhibition of human M21 cells after 48 hrs by sulforhodamine B assay. The note with it: M21, 48 h. The assay is classed as functional. An outline of the steps: (§1)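 NCI-style sulforhodamine B assay. HT-29 (5×10³), M21 or MCF-7 (3.5×10³) cells were grown 24 h, then given DMSO-solubilized drug at 100 to 0.7 µM final (DMSO <0.5%) for 48 h. Fixed in cold 10% TCA, stained with 0.1% SRB, read at 585 nm after subtracting a day-0 plate. Inhibition is relative to DMSO controls; GI50 from at least triplicate runs.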
(In general: Sulforhodamine B stains cellular protein and so reports cell mass.)

Assay [2] deals with MCF7. Description: Growth inhibition of human MCF7 cells after 48 hrs by sulforhodamine B assay. The class given is functional. The note with it: MCF7, 48 h. In outline: as §1
Assay [3] concerns MCF7. In words: Cell cycle arrest in human MCF7 cells assessed as G2/M phase accumulation at 2 times GI50 after 24 hrs by flow cytometry.
In assay [4] the test system is MCF7. Description: Cell cycle arrest in human MCF7 cells assessed as G0/G1 phase accumulation at 2 times GI50 after 24 hrs by flow cytometry. A general note: In flow cytometry, cells or beads pass a laser one at a time.
Assay [5] deals with M21. Description: Inhibition of nuclear translocation of thioredoxin 1 in human M21 cells at 50 uM after 18 hrs by immunocytochemistry. The class given is functional, cell-based. An outline of the steps:
(§2)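 M21 cells seeded on fibronectin-coated coverslips, held 18 h at 37 °C, then treated with compounds (5–50 µM; reference agents 0.1–40 µM) or 0.1% DMSO. Fixed in 3.7% formaldehyde, permeabilized with 0.1% saponin, and blocked in 3% BSA. Stained 1 h at 37 °C with anti-thioredoxin-1 monoclonal (1/200), then with Alexa-488 anti-mouse IgG plus DAPI for nuclei.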

Assay [6] has as its system HT-29. Description: Growth inhibition of human HT29 cells after 48 hrs by sulforhodamine B assay. The class given is functional. As to conditions: HT-29, 48 h. An outline of the steps: as §1
Assay [7] concerns MCF7. In words: Cell cycle arrest in human MCF7 cells assessed as S phase accumulation at 2 times GI50 after 24 hrs by flow cytometry.
The test system of assay [8] is M21. In words: Inhibition of nuclear translocation of thioredoxin 1 in human M21 cells at 5 uM after 18 hrs by immunocytochemistry. The class given is functional, cell-based. An outline of the steps: as §2

What is called GI50 is the concentration that inhibits growth by half. Higher therefore signals lower sensitivity of the cells. As to `c1cc(OC2CCCCCC2)ccc1NC1=NCCO1`, the GI50 in assay [1] amounted to 27.1 µM; in assay [2] it was 26.8 µM; in assay [6] it was 16.6 µM. In addition, the Activity in assay [3] is 4%; in assay [4], 82%; in assay [7], 14%. Also, in assay [5], the outcome was Active.

In the case of `O=C(CCl)NC(=O)Nc1ccc(C2CCCCC2)cc1`, the GI50 in assay [1] stood at 0.9 µM; in assay [2] it was 1.5 µM; in assay [6] it was 2.3 µM. Also, the Activity in assay [3] was 24%; in assay [4], 25%; in assay [7] it was 51%. Also, the result in assay [8] was Active.

In the case of `O=C(CCl)NC(=O)Nc1ccc(OC2CCCCCC2)cc1`, the GI50 in assay [1] stood at 5 µM; in assay [2] it was 3.6 µM; in assay [6] it was 2.3 µM. Also, the Activity in assay [3] was 11%; in assay [4], 59%; in assay [7] it was 30%. For the same molecule, in assay [8], the outcome was Active.

Consider `O=C(CCl)NC(=O)Nc1ccc(OC2CCCCC2)cc1`, for which the GI50 in assay [1] was determined as 5 µM; in assay [2], 4.7 µM; in assay [6] it was 3.1 µM. The Activity in assay [3] was 10%; in assay [4] it was 70%; in assay [7] it was 20%. In assay [8], the outcome was Active.

With `Ic1ccc(NC2=NCCO2)cc1`, the Activity in assay [3] was found to be 76%; in assay [4], 14%; in assay [7], 10%. Besides, the result in assay [8] was Active.

With `c1cc(OC2CCCCC2)ccc1NC1=NCCO1`, the GI50 in assay [1] turned out to be 20.8 µM; in assay [2], 19.1 µM; in assay [6], 12.6 µM. Further, the values for the Activity in assay [3], in assay [4] and in assay [7] were 5%, 82% and 13%, respectively. Besides, in assay [5], the outcome was Active.

Turning to `O=C(CCl)NC(=O)Nc1cccc(OC2CCCCC2)c1`, the GI50 was 2.7 µM in assay [1], 6.3 µM in assay [2] and 3.8 µM in assay [6]. The Activity in assay [3] is 7%; in assay [4], 73%; in assay [7], 20%. Moreover, the outcome in assay [8] was Active.

Consider `CC(C)(C)c1ccc(NC(=O)NC(=O)CCl)cc1`, for which the Activity amounted to 19% in assay [3], 61% in assay [4] and 20% in assay [7]. The outcome in assay [8] was Active.

`O=C(CCl)NC(=O)Nc1ccc(I)cc1`: the Activity in assay [3] amounted to 10%; in assay [4], 68%; in assay [7] it was 22%. In assay [8], the result was Active.

On to `c1ccc(Oc2ccc(NC3=NCCO3)cc2)cc1`, for which the GI50 in assay [1] stood at 3.1 µM; in assay [2], 3.5 µM; in assay [6], 2 µM. In addition, the outcome in assay [5] and in assay [8] was inactive.

With `c1cc(C2CCCCC2)ccc1NC1=NCCO1`, the GI50 turned out to be 17.8 µM in assay [1], 17.5 µM in assay [2] and 12.8 µM in assay [6]. In addition, the Activity in assay [3] was 11%; in assay [4], 73%; in assay [7], 16%. Moreover, the result in assay [5] was Active.

As to `c1cc(OC2CCCC2)ccc1NC1=NCCO1`, the values for the GI50 in assay [1], in assay [2] and in assay [6] were 21.1 µM, 23.1 µM and 16.1 µM, respectively. For the same molecule, the Activity in assay [3] stood at 7%; in assay [4], 70%; in assay [7], 23%. The outcome in assay [5] was Active.

As for `CC(C)(C)c1ccc(NC2=NCCO2)cc1`, the Activity in assay [3] turned out to be 74%; in assay [4], 15%; in assay [7] it was 11%. Moreover, the result in assay [8] was inactive.

Regarding `c1cc(NC2=NCCO2)cc(OC2CCCC2)c1`, the results for the GI50 in assay [1], in assay [2] and in assay [6] were 76.9 µM, 62.1 µM and 52.2 µM, respectively. Moreover, the results for the Activity in assay [3], in assay [4] and in assay [7] were 6%, 77% and 17%, respectively. Moreover, in assay [5], the result was Active.
